Data published in ChEMBL document CHEMBL3526146, “In vitro and in vivo metabolism and pharmacokinetics of BMS-562086, a potent and orally bioavailable corticotropin-releasing factor-1 receptor antagonist” (Drug Metab Dispos, 2012).

Columns and labels:
[1] = Drug metabolism in mouse liver microsomes assessed as DPH-124921 metabolite level at 100 uM after 1 hr in presence of NADPH; assay type: ADME
In short: (§1)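 Liver microsomes (1 mg/ml protein) in 100 mM phosphate buffer with 100 µM test compound. Reaction started by adding NADPH (1 mM), then run at 37°C for 1 h in a shaking water bath, in duplicate. Controls lacked microsomal protein or NADPH; 7-ethoxycoumarin (100 µM) was the positive control. Metabolites identified by LC/MS/MS.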

[2] = Drug metabolism in mouse hepatocytes at 25 uM after 3 hrs by LC-MS/MS analysis; assay type: ADME, cell-based, Hepatocyte
In short: (§2)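 Hepatocytes checked for viability by trypan blue exclusion, then diluted in Krebs-Henseleit buffer to 1.0 × 10^6 cells/ml. Incubated in duplicate with 25 µM compound at 37°C for 3 h on an orbital shaker (80 rpm) under 95/5 O2/CO2. Negative control had no cells. Stopped with ice-cold acetonitrile, sonicated, centrifuged; supernatant analysed by LC/MS/MS.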

[3] = Drug metabolism in mouse liver microsomes assessed as DPH-123554 metabolite level at 100 uM after 1 hr in presence of NADPH; assay type: ADME; in short: as §1
Liver microsome [4] = test: Detection of compound level in beagle dog liver microsomes treated with 100 uM of BMS-562086 after 1 hr by LC-MS/MS analysis
[5] = Drug metabolism in rat hepatocytes assessed as BMS-572273 metabolite level at 25 uM after 3 hrs by LC-MS/MS analysis; assay type: ADME, cell-based, Hepatocyte; in short: as §2
[6] = Drug metabolism in cynomolgus monkey liver microsomes assessed as DPH-123554 metabolite level at 100 uM after 1 hr in presence of NADPH; assay type: ADME, Macaca fascicularis
In short: (§3)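 Mouse, rat, dog, monkey and human liver microsomes (1 mg/ml protein) were incubated with 100 µM compound in 100 mM phosphate buffer. Reactions were started with 1 mM NADPH and run 1 h at 37°C in duplicate. Controls lacked protein or NADPH, plus a 7-ethoxycoumarin (100 µM) positive control. Metabolites were identified by LC/MS/MS.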

[7] = Drug metabolism in mouse hepatocytes assessed as DPH-123554 metabolite level at 25 uM after 3 hrs by LC-MS/MS analysis; assay type: ADME, cell-based, Hepatocyte; in short: as §2
[8] = Drug metabolism in rat hepatocytes assessed as DPH-123554 metabolite level at 25 uM after 3 hrs by LC-MS/MS analysis; assay type: ADME, cell-based, Hepatocyte; in short: as §2
Liver microsome [9] = test: Drug metabolism in rat liver microsomes at 100 uM after 1 hr in presence of NADPH; assay type: ADME; in short: as §1
[10] = Drug metabolism in rat hepatocytes at 25 uM after 3 hrs by LC-MS/MS analysis; assay type: ADME, cell-based, Hepatocyte; in short: as §2
[11] = Detection of compound level in cynomolgus monkey liver microsomes treated with 100 uM of BMS-562086 after 1 hr by LC-MS/MS analysis
Liver microsome [12] = test: Drug metabolism in rat liver microsomes assessed as DPH-123554 metabolite level at 100 uM after 1 hr in presence of NADPH; assay type: ADME; in short: as §1
[13] = Drug metabolism in human cryopreserved hepatocytes at 25 uM after 3 hrs by LC-MS/MS analysis; assay type: ADME, cell-based, Hepatocyte; in short: as §2
[14] = Drug metabolism in human cryopreserved hepatocytes assessed as DPH-123554 metabolite level at 25 uM after 3 hrs by LC-MS/MS analysis; assay type: ADME, cell-based, Hepatocyte; in short: as §2
[15] = Drug metabolism in human cryopreserved hepatocytes assessed as DPH-124921 metabolite level at 25 uM after 3 hrs by LC-MS/MS analysis; assay type: ADME, cell-based, Hepatocyte; in short: as §2
Hepatocyte [16] = test: Detection of compound level in mouse hepatocytes treated with 25 uM of BMS-562086 after 3 hrs by LC-MS/MS analysis; assay type: ADME, cell-based
In short: (§4)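 Mouse, rat, dog, monkey and human hepatocytes (trypan blue viability checked) at 1.0×10^6 cells/ml in Krebs-Henseleit buffer were incubated with 25 µM compound, in duplicate. Conditions were 37°C, 95/5 O2/CO2, orbital shaking, 3 h. 7-Ethoxycoumarin and 7-hydroxycoumarin (100 µM) served as positive controls, with a cell-free negative control. Reactions were quenched with ice-cold acetonitrile, then sonicated and centrifuged; supernatants were analysed by LC/MS/MS.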

Liver microsome [17] = test: Drug metabolism in rat liver microsomes assessed as DPH-124921 metabolite level at 100 uM after 1 hr in presence of NADPH; assay type: ADME; in short: as §1
[18] = Drug metabolism in mouse hepatocytes assessed as BMS-572273 metabolite level at 25 uM after 3 hrs by LC-MS/MS analysis; assay type: ADME, cell-based, Hepatocyte; in short: as §2
Hepatocyte [19] = test: Detection of compound level in rat hepatocytes treated with 25 uM of BMS-562086 after 3 hrs by LC-MS/MS analysis; assay type: ADME, cell-based; in short: as §4
[20] = Drug metabolism in mouse hepatocytes assessed as DPH-124921 metabolite level at 25 uM after 3 hrs by LC-MS/MS analysis; assay type: ADME, cell-based, Hepatocyte; in short: as §2
[21] = Drug metabolism in cynomolgus monkey cryopreserved hepatocytes assessed as DPH-124921 metabolite level at 25 uM after 3 hrs by LC-MS/MS analysis; assay type: ADME, cell-based, Macaca fascicularis, Hepatocyte; in short: as §4
[22] = Drug metabolism in beagle dog hepatocytes at 25 uM after 3 hrs by LC-MS/MS analysis; assay type: ADME, cell-based, Canis lupus familiaris, Hepatocyte; in short: as §4
[23] = Drug metabolism in cynomolgus monkey liver microsomes assessed as BMS-572273 metabolite level at 100 uM after 1 hr in presence of NADPH; assay type: ADME, Macaca fascicularis; in short: as §3
Liver microsome [24] = test: Drug metabolism in rat liver microsomes assessed as BMS-572273 metabolite level at 100 uM after 1 hr in presence of NADPH; assay type: ADME; in short: as §1
Liver microsome [25] = test: Drug metabolism in beagle dog liver microsomes assessed as DPH-123554 metabolite level at 100 uM after 1 hr in presence of NADPH; assay type: ADME, Canis lupus familiaris; in short: as §3
[26] = Drug metabolism in beagle dog hepatocytes assessed as BMS-572273 metabolite level at 25 uM after 3 hrs by LC-MS/MS analysis; assay type: ADME, cell-based, Canis lupus familiaris, Hepatocyte; in short: as §4
[27] = Retention time of the compound by HPLC method; assay type: physicochemical
Liver microsome [28] = test: Detection of compound level in rat liver microsomes treated with 100 uM of BMS-562086 after 1 hr by LC-MS/MS analysis
[29] = Drug metabolism in cynomolgus monkey cryopreserved hepatocytes assessed as BMS-572273 metabolite level at 25 uM after 3 hrs by LC-MS/MS analysis; assay type: ADME, cell-based, Macaca fascicularis, Hepatocyte; in short: as §4
Liver microsome [30] = test: Drug metabolism in dog liver microsomes assessed as DPH-124921 metabolite level at 100 uM after 1 hr in presence of NADPH; assay type: ADME, Canis lupus familiaris; in short: as §3
[31] = Drug metabolism in cynomolgus monkey cryopreserved hepatocytes assessed as DPH-123554 metabolite level at 25 uM after 3 hrs by LC-MS/MS analysis; assay type: ADME, cell-based, Macaca fascicularis, Hepatocyte; in short: as §4
[32] = Drug metabolism in cynomolgus monkey liver microsomes at 100 uM after 1 hr in presence of NADPH; assay type: ADME, Macaca fascicularis; in short: as §3
[33] = Drug metabolism in cynomolgus monkey cryopreserved hepatocytes at 25 uM after 3 hrs by LC-MS/MS analysis; assay type: ADME, cell-based, Macaca fascicularis, Hepatocyte; in short: as §4
Liver microsome [34] = test: Drug metabolism in human liver microsomes assessed as DPH-124921 metabolite level at 100 uM after 1 hr in presence of NADPH; assay type: ADME; in short: as §1
Liver microsome [35] = test: Drug metabolism in human liver microsomes assessed as DPH-123554 metabolite level at 100 uM after 1 hr in presence of NADPH; assay type: ADME; in short: as §1

CC[C@@H](C)Nc1nc(C)nc2c(-c3ccc(O)nc3C)c(C)nn12
Drug metabolism [1]: metabolite_detected
Drug metabolism [2]: metabolite_detected
Drug metabolism [3]: metabolite_detected
Drug metabolism (Liver microsome [4]): metabolite_detected
Drug metabolism [5]: metabolite_detected
Drug metabolism [6]: metabolite_detected
Drug metabolism [7]: metabolite_detected
Drug metabolism [8]: metabolite_detected
Drug metabolism (Liver microsome [9]): metabolite_detected
Drug metabolism [10]: metabolite_detected
Drug metabolism [11]: metabolite_detected
Drug metabolism (Liver microsome [12]): metabolite_detected
Drug metabolism [13]: metabolite_detected
Drug metabolism [14]: metabolite_detected
Drug metabolism [15]: metabolite_detected
Drug metabolism (Hepatocyte [16]): metabolite_detected
Drug metabolism (Liver microsome [17]): metabolite_detected
Drug metabolism [18]: metabolite_detected
Drug metabolism (Hepatocyte [19]): metabolite_detected
Drug metabolism [20]: metabolite_detected
Drug metabolism [21]: metabolite_detected
Drug metabolism [22]: metabolite_detected
Drug metabolism [23]: metabolite_detected
Drug metabolism (Liver microsome [24]): metabolite_detected
Drug metabolism (Liver microsome [25]): metabolite_detected
Drug metabolism [26]: metabolite_detected
Retention_time [27]: 32.1 min
Drug metabolism (Liver microsome [28]): metabolite_detected
Drug metabolism [29]: metabolite_detected
Drug metabolism (Liver microsome [30]): metabolite_detected
Drug metabolism [31]: metabolite_detected
Drug metabolism [32]: metabolite_detected
Drug metabolism [33]: metabolite_detected
Drug metabolism (Liver microsome [34]): metabolite_detected
Drug metabolism (Liver microsome [35]): metabolite_detected
